{"data": "Experimental data from different studies"}
{"SMILES": "COC(=O)c1cc(-c2cccc(NC(=O)Nc3ccc(F)c(F)c3)c2)on1", "organism": "Acinetobacter baumannii", "assay": "microbial growth, broth dilution", "system": "BAA1605", "quantity": "MIC", "result": "> 64 µg/mL"}
{"SMILES": "C=C1CC[C@H](O)C/C1=C/C=C1\\CCC[C@]2(C)[C@@H]([C@H](C)/C=C/[C@H](C)C(C)C)CC[C@@H]12", "organism": "Hepatitis C virus", "assay": "viral replication, inhibitor, luciferase", "system": "GETYPE2A", "conditions": "72 h, replicon", "quantity": "EC50", "result": "14.2 µM"}
{"SMILES": "Cc1cc(/C=C2\\Sc3ccccc3N2CCCN2CCCCC2)c2ccccc2[n+]1C.[I-]", "organism": "Acinetobacter baumannii", "assay": "microbial growth, broth dilution", "system": "ATCC19606", "conditions": "drug-resistant strain", "quantity": "MIC", "result": "64 µg/mL"}
{"SMILES": "NC(=O)c1ncn([C@@H]2O[C@H](CO)[C@@H](O)[C@H]2O)n1", "organism": "Enterovirus B", "assay": "viral replication, inhibitor", "system": "Vero, B4", "quantity": "EC50", "result": "> 250 µM"}
{"SMILES": "COc1cccc(OC)c1C(=O)N[C@@H]1C(=O)N2[C@@H]1SC(C)(C)[C@@H]2C(=O)O", "organism": "Acinetobacter baumannii", "assay": "microbial growth, broth dilution", "system": "ATCC19606", "conditions": "drug-resistant strain", "quantity": "MIC", "result": "> 256 µg/mL"}
{"SMILES": "CC(=O)C1=C(O)C(CC(C)C)NC1=O (stereo not shown)", "organism": "Proteus mirabilis", "assay": "microbial growth", "system": "ATCC25933", "quantity": "MIC", "result": "> 200 µg/mL"}
{"SMILES": "CC1CCC2(CC1)SCC(=O)N2NC(=O)c1[nH]c2ccc(Cl)cc2c1-c1ccccc1 (stereo not shown)", "organism": "Enterovirus B", "assay": "viral replication, inhibitor", "system": "Vero, B4", "quantity": "EC50", "result": "> 100 µM"}
{"SMILES": "COC(=O)c1cc(-c2cccc(NC(=O)Nc3cc(OC)ccc3OC)c2)on1", "organism": "Acinetobacter baumannii", "assay": "microbial growth, broth dilution", "system": "BAA1605", "quantity": "MIC", "result": "> 64 µg/mL"}
{"SMILES": "Cc1c(NN=C(C#N)C2=NC(=O)CS2)c(=O)n(-c2ccccc2)n1C", "organism": "Acinetobacter baumannii", "assay": "microbial growth, well diffusion", "conditions": "100000 µg/mL", "quantity": "inhibition zone", "result": "27 mm"}
{"SMILES": "CC(C)(CO)C(=O)SCCOP(=O)(NCc1ccccc1)OC[C@H]1O[C@@H](n2cnc3c(=O)[nH]c(N)nc32)[C@](C)(O)[C@@H]1O (mixture of isomers)", "organism": "Hepatitis C virus", "assay": "viral replication, inhibitor", "system": "Huh-7, GETYPE1", "conditions": "replicon", "quantity": "EC90", "result": "0.9 µM"}
{"SMILES": "CC(C)S(=O)(=O)n1c(N)nc2ccc(/C(=N/O)c3ccccc3)cc21", "organism": "Enterovirus B", "assay": "viral replication, inhibitor", "system": "Vero 76, B3", "quantity": "EC50", "result": "< 0.01 µM"}
{"SMILES": "COC(=O)c1cc(-c2cccc(NC(=O)Nc3cccc(F)c3)c2)on1", "organism": "Acinetobacter baumannii", "assay": "microbial growth, broth dilution", "system": "BAA1605", "quantity": "MIC", "result": "> 64 µg/mL"}
{"SMILES": "C=C1/C(=C\\C=C2/CCC[C@]3(C)[C@@H]([C@H](C)CCCC(C)(C)O)CC[C@@H]23)C[C@@H](O)C[C@@H]1O", "organism": "Hepatitis C virus", "assay": "viral replication, inhibitor, luciferase", "system": "GETYPE2A", "conditions": "5 days, replicon", "quantity": "EC50", "result": "4.71 µM"}
{"SMILES": "COC(=O)c1cc(-c2cccc(NC(=O)Nc3cccc(C(F)(F)F)c3)c2)on1", "organism": "Acinetobacter baumannii", "assay": "microbial growth, broth dilution", "system": "BAA1605", "quantity": "MIC", "result": "> 64 µg/mL"}
{"SMILES": "CCC1CCC2(CC1)SC(C)C(=O)N2NC(=O)c1[nH]c2ccc(Cl)cc2c1-c1ccccc1 (stereo not shown)", "organism": "Enterovirus B", "assay": "viral replication, inhibitor", "system": "Vero, B4", "quantity": "EC50", "result": "> 100 µM"}
{"SMILES": "COc1nc(N)nc2c1ncn2[C@@H]1O[C@H](COP(=O)(N[C@@H](C)C(=O)OCC(C)(C)C)Oc2cccc3ccccc23)[C@@H](O)[C@@]1(C)O (stereo partly shown)", "organism": "Hepatitis C virus", "assay": "viral replication, inhibitor", "system": "GETYPE1A", "conditions": "96 h, replicon", "quantity": "EC90", "result": "0.004 µM"}
{"SMILES": "C=C1CC[C@H](O)C/C1=C/C=C1\\CCC[C@]2(C)[C@@H]([C@H](C)CCCC(C)C)CC[C@@H]12", "organism": "Hepatitis C virus", "assay": "viral replication, inhibitor, luciferase", "system": "BM4-5, GETYPE1B", "conditions": "5 days, replicon", "quantity": "EC50", "result": "3.8 µM"}
{"SMILES": "COC(=O)c1cc(-c2cccc(NC(=S)Nc3ccc(C)cc3)c2)on1", "organism": "Acinetobacter baumannii", "assay": "microbial growth, broth dilution", "system": "BAA1605", "quantity": "MIC", "result": "> 64 µg/mL"}
{"SMILES": "CCCC1CCC2(CC1)SC(C)C(=O)N2NC(=O)c1[nH]c2ccc(Cl)cc2c1-c1ccccc1 (stereo not shown)", "organism": "Enterovirus B", "assay": "viral replication, inhibitor", "system": "Vero, B4", "quantity": "EC50", "result": "> 100 µM"}
{"SMILES": "COC(=O)c1cc(-c2cccc(NC(=O)Nc3cccc(Cl)c3Cl)c2)on1", "organism": "Acinetobacter baumannii", "assay": "microbial growth, broth dilution", "system": "BAA1605", "quantity": "MIC", "result": "> 64 µg/mL"}
{"SMILES": "CC1CCCC2(C1)SCC(=O)N2NC(=O)c1[nH]c2ccc(Cl)cc2c1-c1ccccc1 (stereo not shown)", "organism": "Enterovirus B", "assay": "viral replication, inhibitor", "system": "Vero, B4", "quantity": "EC50", "result": "> 100 µM"}
{"SMILES": "COC(=O)c1cc(-c2cccc(NC(=O)Nc3ccc(F)cc3)c2)on1", "organism": "Acinetobacter baumannii", "assay": "microbial growth, broth dilution", "system": "BAA1605", "quantity": "MIC", "result": "> 64 µg/mL"}
{"SMILES": "CC1CCCC2(C1)SC(C)C(=O)N2NC(=O)c1[nH]c2ccc(Cl)cc2c1-c1ccccc1 (stereo not shown)", "organism": "Enterovirus B", "assay": "viral replication, inhibitor", "system": "Vero, B4", "quantity": "EC50", "result": "> 100 µM"}
{"SMILES": "CSc1ccc(/C=C/c2cc(/C=C3\\Sc4ccccc4N3CCCN3CCCC3)c3ccccc3[n+]2C)cc1.[I-]", "organism": "Acinetobacter baumannii", "assay": "microbial growth, broth dilution", "system": "ATCC19606", "conditions": "drug-resistant strain", "quantity": "MIC", "result": "64 µg/mL"}
{"SMILES": "CC1SC2(CCCC2)N(NC(=O)c2[nH]c3ccc(Cl)cc3c2-c2ccccc2)C1=O (stereo not shown)", "organism": "Enterovirus B", "assay": "viral replication, inhibitor", "system": "Vero, B4", "quantity": "EC50", "result": "> 100 µM"}
{"SMILES": "COC(=O)c1cc(-c2cccc(NC(=O)Nc3c(C)cccc3C)c2)on1", "organism": "Acinetobacter baumannii", "assay": "microbial growth, broth dilution", "system": "BAA1605", "quantity": "MIC", "result": "> 64 µg/mL"}
{"SMILES": "O=C(NN1C(=O)CSC12CCC(c1ccccc1)CC2)c1[nH]c2ccc(Cl)cc2c1-c1ccccc1 (stereo not shown)", "organism": "Enterovirus B", "assay": "viral replication, inhibitor", "system": "Vero, B4", "quantity": "EC50", "result": "> 100 µM"}
{"SMILES": "CO[C@H]1/C=C/O[C@@]2(C)Oc3c(C)c(O)c4c(O)c(c(/C=N/N5CCN(C)CC5)c(O)c4c3C2=O)NC(=O)/C(C)=C\\C=C\\[C@H](C)[C@H](O)[C@@H](C)[C@@H](O)[C@@H](C)[C@H](OC(C)=O)[C@@H]1C", "organism": "Acinetobacter baumannii", "assay": "microbial growth, broth dilution", "system": "ATCC19606", "conditions": "drug-resistant strain", "quantity": "MIC", "result": "1 µg/mL"}
